Assay type in all cases: functional, organism-based
Experiment [1] relates to Meloidogyne incognita. Nature of the experiment: Nematicidal activity against second-stage juvenile Meloidogyne incognita (root-knot nematode) assessed as paralysis measured after 1 day. The note with it: 24 h. The essentials: (§1)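 Compounds diluted from ethanol stocks into water with Tween 20 (final ≤1% ethanol, ≤0.3% Tween). Motile vs paralyzed scored microscopically; Schneider-Orelli correction for water-control paralysis; EC50 by log-logistic regression; six replicates, two experiments.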

Experiment [2] concerns Meloidogyne javanica. Nature of the experiment: Nematicidal activity against second-stage juvenile Meloidogyne javanica (root-knot nematode) assessed as paralysis measured after 1 day. Conditions: 24 h. The essentials:
as §1

The test system of experiment [3] is Meloidogyne incognita. Nature of the experiment: Nematicidal activity against second-stage juvenile Meloidogyne incognita (root-knot nematode) assessed as paralysis measured after 1 hr. The essentials:
as §1

Experiment [4] relates to Meloidogyne javanica. Nature of the experiment: Nematicidal activity against second-stage juvenile Meloidogyne javanica (root-knot nematode) assessed as paralysis measured after 1 hr. The essentials:
as §1

Values after ≈ are worked out from the molar mass of the structure shown. A value given as a limit tells only on which side of the number the result lay.

For the compound `CCCCCCCCCC(C)=O` [METHYL NONYL KETONE], the EC50 (as a rule, the concentration at which the effect is half-maximal) is 20.6 µg/mL (≈ 121 µM) in the experiment on Meloidogyne incognita [1], 22.5 µg/mL (≈ 132 µM) with Meloidogyne javanica [2], over 500 µg/mL in the experiment on Meloidogyne incognita [3] and over 500 µg/mL in the experiment with Meloidogyne javanica [4].
For the compound `CCCCCCCCCCC(C)=O` [2-DODECANONE], the EC50 is 33.8 µg/mL (≈ 183 µM) in the experiment on Meloidogyne incognita [1], 59.9 µg/mL (≈ 325 µM) in the experiment on Meloidogyne javanica [2], over 500 µg/mL in the experiment with Meloidogyne incognita [3] and over 500 µg/mL with Meloidogyne javanica [4].
As for `CCCCCCCCOC(C)=O` [OCTYL ACETATE], the EC50 in the experiment with Meloidogyne incognita [1] amounted to 37.3 µg/mL; with Meloidogyne javanica [2], 61.4 µg/mL; in the experiment with Meloidogyne incognita [3], 61.6 µg/mL; in the experiment on Meloidogyne javanica [4], 111 µg/mL.
For `CCCCCCCCCCCC(C)=O` [2-TRIDECANONE], the EC50 is 204 µg/mL (≈ 1030 µM) in the experiment on Meloidogyne incognita [1], 200 µg/mL (≈ 1010 µM) in the experiment with Meloidogyne javanica [2], over 500 µg/mL with Meloidogyne incognita [3] and over 500 µg/mL in the experiment on Meloidogyne javanica [4].
Turning to `CCCCCCCC(C)=O` [2-NONANONE], the EC50 in the experiment on Meloidogyne incognita [1] amounted to 118 µg/mL (≈ 832 µM); with Meloidogyne javanica [2] it was 119 µg/mL (≈ 837 µM); in the experiment with Meloidogyne incognita [3], 279 µg/mL (≈ 1960 µM); with Meloidogyne javanica [4] it was 357 µg/mL (≈ 2510 µM).
The matching figures for `CCCCCCCCC(C)=O` [2-DECANONE]: 55.6 µg/mL (≈ 356 µM), 55.9 µg/mL (≈ 358 µM), 235 µg/mL (≈ 1500 µM) and over 500 µg/mL.
`CCCCCCCC(C)O` (stereo not drawn) [2-NONANOL]: the EC50 with Meloidogyne incognita [1] amounted to 108 µg/mL (≈ 746 µM); in the experiment on Meloidogyne javanica [2], 137 µg/mL (≈ 950 µM); with Meloidogyne incognita [3], 130 µg/mL (≈ 899 µM); with Meloidogyne javanica [4], 178 µg/mL (≈ 1230 µM).

The record behind these values is ChEMBL document CHEMBL3046215, “Aliphatic ketones from Ruta chalepensis (Rutaceae) induce paralysis on root knot nematodes” (J Agric Food Chem, 2011).
